Values after ≈ are worked out from the molar mass of the structure shown. Active and inactive are the calls of the source. The calls are words filed in the database; no cut-off is given here.
Experiments:
[1] = Apparent permeability from basolateral to apical side in human Caco2 cells at 10 uM after 2 hrs by LC-MS/MS analysis; format: ADME, cell-based; conditions: caco-2, 2 h
Escherichia coli [2] = experiment: Inhibition of protein translation/transcription in Escherichia coli S30 cell extract at 0.1 ug/ml using circular DNA with pBESTluc after 60 mins by luciferase reporter gene assay; format: functional
Outline: (§1)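 Coupled transcription/translation used E. coli S30 extract, amino acid mix and premix, with the pBESTluc template carrying firefly luciferase under the tac promoter. Compounds were added in DMSO and reactions were started with DNA. Incubation was 60 min at 37 °C, stopped on ice, and luciferase was read after adding assay substrate.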

[3] = system: Mycobacterium tuberculosis; experiment: Antibacterial activity against Mycobacterium tuberculosis; format: functional; conditions: read-out: MIC100
Outline: (§2)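 Mtb H37Rv grown in 7H9/OADC at 37 °C with shaking to OD600 0.5. The 0.5-OD culture is exposed aerobically to serial dilutions for 15 days at 37 °C. Resazurin (0.02% stock) is then added for 4 h at 37 °C with shaking.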

[4] = system: Mycobacterium tuberculosis; experiment: Antibacterial activity against replicating Mycobacterium tuberculosis H37Rv incubated for 15 days under aerobic condition by MABA; format: functional; conditions: 360 h, read-out: MIC100; outline: as §2
Escherichia coli [5] = experiment: Inhibition of protein translation/transcription in Escherichia coli S30 cell extract at 0.5 ug/ml using circular DNA with pBESTluc after 60 mins by luciferase reporter gene assay; format: functional; outline: as §1
Vero = experiment: Cytotoxicity against African green monkey Vero cells assessed as reduction in cell viability after 72 hrs by MTT assay; format: cell-based; conditions: Chlorocebus sabaeus
Outline: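 Vero cells were grown in complete EMEM with 10% FBS and exposed for 72 h to 0.78–200 µg/mL. The medium was then swapped for phenol-red-free EMEM and MTT was added. Formazan absorbance was read at 570 nm to give IC50.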

[6] = Selectivity index, ratio of IC50 for African green monkey Vero cells to MIC100 for replicating Mycobacterium tuberculosis H37Rv by MABA; format: toxicity; conditions: read-out: Selectivity Index
Outline: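 Vero cells are cultured in EMEM with 10% FBS and exposed for 72 h to 0.78–200 µg/mL. Medium is switched to phenol-red-free EMEM, MTT is added, and formazan is read at 570 nm to give IC50. The selectivity index is Vero IC50 divided by the MABA MIC.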

Erythrocyte = experiment: Hemolytic activity in sheep erythrocytes after 2 hrs; format: ADME, cell-based; conditions: Ovis aries
Outline: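 Washed heparinized sheep erythrocytes at 3% in buffer pH 7.4 were treated with 2–200 µg/mL for 2 h at 37 °C with gentle shaking. Triton X-100 (0.01–1%) was the positive control and PEG:H2O diluent the negative control. Released hemoglobin was read at OD540 and % hemolysis calculated against both controls.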

SMILES | Papp [1] [×10⁻⁶ cm/s] | inhibition (Escherichia coli [2]) | MIC [3] [µg/mL] | MIC [4] [µg/mL] | inhibition (Escherichia coli [5]) | IC50 (Vero) [µg/mL] | selectivity ratio [6] | IC50 (Erythrocyte) [µM]
CNC(=C[N+](=O)[O-])NCCSCc1ccc(CN(C)C)o1 [RANITIDINE] | 1.14 | – | – | – | – | – | – | –
C=C[C@]1(C)C[C@@H](OC(=O)CSC(C)(C)CNC(=O)[C@H](N)CC(C)C)[C@]2(C)[C@H](C)CC[C@]3(CC[C@@H](O)[C@H]32)[C@@H](C)[C@@H]1O | – | Active | < 6.25 | 3.06 (≈ 5.27 µM) | Active | 35 (≈ 60.3 µM) | 11.4 | –
CCCCCCCCCCCCC/C=C/C(=O)N[C@H]1[C@H](O[C@H]2O[C@H](CO)[C@@H](O)[C@H](O)[C@H]2NC(C)=O)O[C@H](CC(O)[C@H]2O[C@@H](n3ccc(=O)[nH]c3=O)[C@H](O)[C@@H]2O)[C@H](O)[C@@H]1O (stereo not given in full) | – | – | – | 12.5 (≈ 14.8 µM) | – | 0.18 (≈ 0.213 µM) | – | 15

— ChEMBL document CHEMBL4229550, “An antimycobacterial pleuromutilin analogue effective against dormant bacilli” (Bioorg Med Chem, 2018)
